Experiments:
[1] = Therapeutic Index is the […] of the IC50 to that of EC50; assay type: cell-based; settings: human, H9 cells; read-out: TI
H9 [2] = test: Anti-HIV activity against acutely infected H9 lymphocytes. Activity expressed as concentration of compound able to suppress HIV replication by 50%.; assay type: functional, cell-based; settings: Homo sapiens
Method in brief: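 H9 cells (RPMI 1640, 10% FCS, L-glutamine, 37 °C, 5% CO2, log phase) infected 1 h with HIV-1 IIIB at MOI 0.1-0.01, washed and plated at 4 × 10^5 cells/mL with DMSO-dissolved samples (screen 100, 20, 4, 0.8 µg/mL final, further dilutions for actives). After 4 days, supernatant p24 was measured by antigen-capture ELISA against a standard curve. EC50 is 50% suppression of replication; at least two experiments averaged.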

H9 [3] = test: Anti-HIV activity against acutely infected H9 lymphocytes. Activity expressed as concentration of compound toxic to 50% of mock-infected H9 cells.; assay type: functional, cell-based; settings: Homo sapiens
Method in brief: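 Uninfected H9 cells were exposed to DMSO-dissolved samples (screen 100, 20, 4, 0.8 µg/mL final) for 4 days at 37 °C, 5% CO2. Remaining cells were counted with a counter against medium-only controls. IC50 is the concentration toxic to 50% of mock-infected cells; at least two experiments averaged.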

H9 [4] = test: Anti-HIV activity was measured in […] by MAGI assay; assay type: functional, cell-based; settings: Homo sapiens
Method in brief: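 HeLa-CD4/β-gal cells were plated at 10 000/well in DMEM with G418 500 µg/mL and hygromycin 250 µg/mL for 1 day. They were then infected with virus dilutions in the presence of varying drug for 2 days at 37 °C. Cells were fixed (1% formaldehyde, 0.2% glutaraldehyde) and stained with X-gal 0.4 mg/mL. Blue cells were counted, and EC50 was taken as a 50% reduction in infected cells.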

Structure (SMILES): C=C(C)[C@@H]1CC[C@]2(COC(=O)CC3(CC(=O)O)CCCC3)CC[C@]3(C)[C@H](CC[C@@H]4[C@@]5(C)CC[C@H](O)C(C)(C)[C@@H]5CC[C@]43C)[C@@H]12
- selectivity ratio [1]: 6.1
- EC50 (H9 [2]): 2.1 µM
- IC50 (H9 [3]): 13.3 µM

Structure (SMILES): CC(C)[C@@H]1CC[C@]2(COC(=O)CCCC(=O)O)CC[C@]3(C)[C@H](CC[C@@H]4[C@@]5(C)CC[C@H](OC(=O)CCCC(=O)O)C(C)(C)[C@@H]5CC[C@]43C)[C@@H]12
- selectivity ratio [1]: 17
- EC50 (H9 [2]): 1.6 µM
- IC50 (H9 [3]): 26.3 µM

Structure (SMILES): C=C(C)[C@@H]1CC[C@]2(COC(=O)CCC(=O)O)CC[C@]3(C)[C@H](CC[C@@H]4[C@@]5(C)CC[C@H](OC(=O)CCC(=O)O)C(C)(C)[C@@H]5CC[C@]43C)[C@@H]12
- selectivity ratio [1]: 9.3
- EC50 (H9 [2]): 3.8 µM
- IC50 (H9 [3]): 35.3 µM

Structure (SMILES): C=C(C)[C@@H]1CC[C@]2(CNC(=O)CC3(CC(=O)O)CCCC3)CC[C@]3(C)[C@H](CC[C@@H]4[C@@]5(C)CC[C@H](NC(=O)CC6(CC(=O)O)CCCC6)C(C)(C)[C@@H]5CC[C@]43C)[C@@H]12
- selectivity ratio [1]: 3.1
- EC50 (H9 [2]): 4.81 µM
- IC50 (H9 [3]): 15 µM

Structure (SMILES): C=C(C)[C@@H]1CC[C@]2(/C=N/OC(=O)CC(C)(C)CC(=O)O)CC[C@]3(C)[C@H](CC[C@@H]4[C@@]5(C)CC/C(=N\OC(=O)CC(C)(C)CC(=O)O)C(C)(C)[C@@H]5CC[C@]43C)[C@@H]12
- selectivity ratio [1]: 3.4
- EC50 (H9 [2]): 4.57 µM
- IC50 (H9 [3]): 15.4 µM

Structure (SMILES): CC(CC(=O)O)CC(=O)OC[C@]12CC[C@@H](C(C)C)[C@@H]1[C@H]1CC[C@@H]3[C@@]4(C)CC[C@H](OC(=O)CC(C)CC(=O)O)C(C)(C)[C@@H]4CC[C@@]3(C)[C@]1(C)CC2 (stereo not given in full)
- selectivity ratio [1]: 325
- EC50 (H9 [2]): 0.059 µM
- IC50 (H9 [3]): 19.2 µM

Structure (SMILES): C=C(C)[C@@H]1CC[C@]2(COC(=O)CCCC(=O)O)CC[C@]3(C)[C@H](CC[C@@H]4[C@@]5(C)CC[C@H](OC(=O)CCCC(=O)O)C(C)(C)[C@@H]5CC[C@]43C)[C@@H]12
- selectivity ratio [1]: 6.8
- EC50 (H9 [2]): 3.8 µM
- IC50 (H9 [3]): 25.8 µM

Structure (SMILES): C=C(COC(=O)CC(C)(C)CC(=O)O)[C@@H]1CC[C@]2(COC(=O)CC(C)(C)CC(=O)O)CC[C@]3(C)[C@H](CC[C@@H]4[C@@]5(C)CC[C@H](OC(=O)CC(C)(C)CC(=O)O)C(C)(C)[C@@H]5CC[C@]43C)[C@@H]12
- selectivity ratio [1]: 389
- EC50 (H9 [2]): 0.045 µM
- IC50 (H9 [3]): 17.5 µM

Structure (SMILES): C=C(C)[C@@H]1CC[C@]2(COC(=O)CC(C)CC(=O)O)CC[C@]3(C)[C@H](CC[C@@H]4[C@@]5(C)CC[C@H](OC(=O)CC(C)CC(=O)O)C(C)(C)[C@@H]5CC[C@]43C)[C@@H]12 (stereo not given in full)
- selectivity ratio [1]: 5310
- EC50 (H9 [2]): 0.0039 µM
- IC50 (H9 [3]): 20.7 µM

Structure (SMILES): C=C(C)[C@@H]1CC[C@]2(COC(=O)C34CC5CC(CC(C5)C3)C4)CC[C@]3(C)[C@H](CC[C@@H]4[C@@]5(C)CC[C@H](OC(=O)CC(C)(C)CC(=O)O)C(C)(C)[C@@H]5CC[C@]43C)[C@@H]12
- selectivity ratio [1]: > 44.8
- EC50 (H9 [2]): 2.98 µM
- IC50 (H9 [3]): > 134 µM

Structure (SMILES): C=C(C)[C@@H]1CC[C@]2(COC(=O)CC(C)(C)CC(=O)O)CC[C@]3(C)[C@H](CC[C@@H]4[C@@]5(C)CC[C@@H](OC(=O)CC(C)(C)CC(=O)O)C(C)(C)[C@@H]5CC[C@]43C)[C@@H]12
- selectivity ratio [1]: < 2.4
- EC50 (H9 [2]): > 13.8 µM
- IC50 (H9 [3]): 33.6 µM

Structure (SMILES): CC(C)[C@@H]1CC[C@]2(COC(=O)CCC(=O)O)CC[C@]3(C)[C@H](CC[C@@H]4[C@@]5(C)CC[C@H](OC(=O)CCC(=O)O)C(C)(C)[C@@H]5CC[C@]43C)[C@@H]12
- selectivity ratio [1]: 6.2
- EC50 (H9 [2]): 4.7 µM
- IC50 (H9 [3]): 28.8 µM

Structure (SMILES): C=C(COC(=O)CC1(CC(=O)O)CCCC1)[C@@H]1CC[C@]2(COC(=O)CC3(CC(=O)O)CCCC3)CC[C@]3(C)[C@H](CC[C@@H]4[C@@]5(C)CC[C@H](OC(=O)CC6(CC(=O)O)CCCC6)C(C)(C)[C@@H]5CC[C@]43C)[C@@H]12
- selectivity ratio [1]: 1190
- EC50 (H9 [2]): 0.0054 µM
- IC50 (H9 [3]): 6.99 µM

Structure (SMILES): C=C(C)[C@@H]1CC[C@]2(COC(=O)CC3(CC(=O)O)CCCC3)CC[C@]3(C)[C@H](CC[C@@H]4[C@@]5(C)CC=CC(C)(C)[C@@H]5CC[C@]43C)[C@@H]12
- selectivity ratio [1]: 4.3
- EC50 (H9 [2]): 8.5 µM
- IC50 (H9 [3]): 36.2 µM

Structure (SMILES): C=C(COC(C)=O)[C@@H]1CC[C@]2(COC(C)=O)CC[C@]3(C)[C@H](CC[C@@H]4[C@@]5(C)CC[C@H](OC(C)=O)C(C)(C)[C@@H]5CC[C@]43C)[C@@H]12
- selectivity ratio [1]: 2.5
- EC50 (H9 [2]): 10.2 µM
- IC50 (H9 [3]): 25 µM

Structure (SMILES): C=C(C)[C@@H]1CC[C@]2(CNC(=O)CC(C)(C)CC(=O)O)CC[C@]3(C)[C@H](CC[C@@H]4[C@@]5(C)CC[C@H](NC(=O)CC(C)(C)CC(=O)O)C(C)(C)[C@@H]5CC[C@]43C)[C@@H]12
- selectivity ratio [1]: 36.6
- EC50 (H9 [2]): 0.57 µM
- IC50 (H9 [3]): 20.6 µM

Structure (SMILES): C=C(C)[C@@H]1CC[C@]2(COC(=O)CC3(CC(=O)O)CCCC3)CC[C@]3(C)[C@H](CC[C@@H]4[C@@]5(C)CCC(=O)C(C)(C)[C@@H]5CC[C@]43C)[C@@H]12
- selectivity ratio [1]: 3
- EC50 (H9 [2]): 4.3 µM
- IC50 (H9 [3]): 12.8 µM

Structure (SMILES): C=C(C)[C@@H]1CC[C@]2(CO)CC[C@]3(C)[C@H](CC[C@@H]4[C@@]5(C)CC[C@@H](O)C(C)(C)[C@@H]5CC[C@]43C)[C@@H]12 [3-EPI-BETULIN]
- selectivity ratio [1]: 3.4
- EC50 (H9 [2]): 3.62 µM
- IC50 (H9 [3]): 12.3 µM

Structure (SMILES): C=C(CO)[C@@H]1CC[C@]2(CO)CC[C@]3(C)[C@H](CC[C@@H]4[C@@]5(C)CC[C@H](O)C(C)(C)[C@@H]5CC[C@]43C)[C@@H]12 [30-HYDROXY-BETULIN]
- selectivity ratio [1]: 2.8
- EC50 (H9 [2]): 50.8 µM
- IC50 (H9 [3]): > 140 µM

Structure (SMILES): C=C(C)[C@@H]1CC[C@]2(COC(C)=O)CC[C@]3(C)[C@H](CC[C@@H]4[C@@]5(C)CC[C@H](OC(C)=O)C(C)(C)[C@@H]5CC[C@]43C)[C@@H]12 [BETULIN DIACETATE]
- selectivity ratio [1]: < 1
- EC50 (H9 [2]): > 190 µM
- IC50 (H9 [3]): > 190 µM

Structure (SMILES): C=C(C)[C@@H]1CC[C@]2(/C=N/O)CC[C@]3(C)[C@H](CC[C@@H]4[C@@]5(C)CC/C(=N\O)C(C)(C)[C@@H]5CC[C@]43C)[C@@H]12 [BETULIN-3,28-DIOXIME]
- selectivity ratio [1]: 5.1
- EC50 (H9 [2]): 1.07 µM
- IC50 (H9 [3]): 5.47 µM

Structure (SMILES): C=C(C)[C@@H]1CC[C@]2(C=O)CC[C@]3(C)[C@H](CC[C@@H]4[C@@]5(C)CCC(=O)C(C)(C)[C@@H]5CC[C@]43C)[C@@H]12 [BETULONAL]
- selectivity ratio [1]: 1.1
- EC50 (H9 [2]): 45.6 µM
- IC50 (H9 [3]): 49 µM

Structure (SMILES): C=C(C)[C@@H]1CC[C@]2(C(=O)O)CC[C@]3(C)[C@H](CC[C@@H]4[C@@]5(C)CC[C@H](OC(=O)CC(C)(C)C(=O)O)C(C)(C)[C@@H]5CC[C@]43C)[C@@H]12 [BEVIRIMAT]
- selectivity ratio [1]: > 20000
- EC50 (H9 [2]): < 0.00035 µM
- IC50 (H9 [3]): > 7 µM

Structure (SMILES): Cc1cn([C@H]2C[C@H](N=[N+]=[N-])[C@@H](CO)O2)c(=O)[nH]c1=O [ZIDOVUDINE]
- EC50 (H9 [4]): 0.037 µM
